We go through ten compounds from ChEMBL document CHEMBL1135478, “From imidazoles to pyrimidines: new inhibitors of cytokine release” (J Med Chem, 2002).

The target of test [1] is T1, MAP kinase p38 (Homo sapiens, UniProt O15264+Q15759+Q16539+P53778). Put plainly: Inhibition of p38 MAP kinase related interleukin (IL1-beta (cytokine) release from human whole blood. The format is functional, tissue-based. Summed up: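 Human whole blood preincubated 15 min (37 °C, 5% CO₂) with compound from 70:30 Cremophor EL/ethanol stock dilutions (vehicle 1% in all samples). Stimulated with LPS (E. coli 026:B6), 1 µg/mL, 4 h, 37 °C. Reaction stopped on ice, then centrifuged. Supernatant IL-1β measured by ELISA. IC50 read from semilog plot of % reduction vs vehicle controls. At least duplicate.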

The target of test [2] is T1, MAP kinase p38. The experiment in a line: Inhibition of p38 MAP kinase related TNF-alpha release from peripheral blood mononuclear cells (PBMC). The format is functional.
In test [3] the target is T1, MAP kinase p38. Put plainly: Inhibition of Mitogen-activated protein kinase p38. The format is protein assay.
Test [4] addresses T1, MAP kinase p38. Put plainly: Inhibition of p38 MAP kinase related interleukin (IL1-beta (cytokine) release from human peripheral blood mononuclear cells.
Test [5] concerns the target T1, MAP kinase p38. The experiment in a line: Inhibition of p38 MAP kinase related TNF-alpha release from human whole blood. The format is functional, tissue-based.

The structures appear in SMILES notation.

Take `C[S+]([O-])c1ccc(CSc2nc(-c3ccc(F)cc3)c(-c3ccncc3)[nH]2)cc1` (stereo unspecified): the IC50 – broadly, the midpoint of a concentration-inhibition curve – turned out to be 2.78 µM on MAP kinase p38 [1]; 3.65 µM at MAP kinase p38 [2]; 4 µM against MAP kinase p38 [3]; 0.88 µM against MAP kinase p38 [4]; 20.3 µM at MAP kinase p38 [5].

As for `C[S+]([O-])c1cccc(CSc2nc(-c3ccc(F)cc3)c(-c3ccncc3)[nH]2)c1` (stereo unspecified), the IC50 at MAP kinase p38 [1] was 4.1 µM; against MAP kinase p38 [2], 23.5 µM; on MAP kinase p38 [4], 1 µM; at MAP kinase p38 [5] it was 33.5 µM.

Consider `C[S+]([O-])c1ccccc1CSc1nc(-c2ccc(F)cc2)c(-c2ccncc2)[nH]1` (stereo unspecified), for which the IC50 on MAP kinase p38 [1] amounted to 4 µM; at MAP kinase p38 [2] it was 15 µM; at MAP kinase p38 [4], 0.9 µM; against MAP kinase p38 [5], 47.5 µM.

For the compound `CS(=O)(=O)c1ccc(CSc2ncc(-c3ccc(F)cc3)c(-c3ccncc3)n2)cc1`, the IC50 at MAP kinase p38 [1] is greater than 100 µM; against MAP kinase p38 [2] it was 17.8 µM; against MAP kinase p38 [4], 7.7 µM; against MAP kinase p38 [5] it was greater than 100 µM.

As to `C[S+]([O-])c1ccc(CSc2ncc(-c3ccc(F)cc3)c(-c3ccncc3)n2)cc1` (stereo unspecified), the IC50 at MAP kinase p38 [1] was 45.5 µM; against MAP kinase p38 [2], 14.1 µM; on MAP kinase p38 [3], 36 µM; against MAP kinase p38 [4], 5.6 µM; against MAP kinase p38 [5], 95.5 µM.

In the case of `C[S+]([O-])c1ccc(CSc2ncc(-c3ccc(F)cc3)c(-c3cccnc3)n2)cc1` (stereo unspecified), the IC50 on MAP kinase p38 [1] was greater than 100 µM; at MAP kinase p38 [2] it was 54 µM; against MAP kinase p38 [4] it was 75.5 µM; against MAP kinase p38 [5], greater than 100 µM.

As to `C[S+]([O-])c1cccc(CSc2ncc(-c3ccc(F)cc3)c(-c3ccncc3)n2)c1` (stereo unspecified), the IC50 at MAP kinase p38 [2] was 6.5 µM; against MAP kinase p38 [3], 19 µM; at MAP kinase p38 [4], 5.4 µM.

As for `C[S+]([O-])c1ccc(CSc2nc(O)c(-c3ccc(F)cc3)c(-c3ccncc3)n2)cc1` (stereo unspecified), the IC50 was greater than 100 µM against MAP kinase p38 [1], 27 µM at MAP kinase p38 [2], 25.5 µM against MAP kinase p38 [4] and greater than 100 µM at MAP kinase p38 [5].

As to `CSc1ccc(CSc2ncc(-c3ccc(F)cc3)c(-c3ccncc3)n2)cc1`, the IC50 against MAP kinase p38 [1] was greater than 100 µM; against MAP kinase p38 [2], 60 µM; against MAP kinase p38 [4], 7.4 µM; on MAP kinase p38 [5], greater than 100 µM.

Consider `C[S+]([O-])c1ccc(CSc2ncc(-c3ccncc3)c(-c3ccc(F)cc3)n2)cc1` (stereo unspecified), for which the IC50 at MAP kinase p38 [1] is greater than 100 µM; against MAP kinase p38 [2], 29.9 µM; against MAP kinase p38 [4] it was 17.8 µM; against MAP kinase p38 [5], greater than 100 µM.
